Published values collected from several papers.
Each line is one published result; the experiments were not run side by side.
Target: Ephrin type-A receptor 8 (EPHA8, Homo sapiens, UniProt P29322)
Residues used in one study (P29322 28-1005): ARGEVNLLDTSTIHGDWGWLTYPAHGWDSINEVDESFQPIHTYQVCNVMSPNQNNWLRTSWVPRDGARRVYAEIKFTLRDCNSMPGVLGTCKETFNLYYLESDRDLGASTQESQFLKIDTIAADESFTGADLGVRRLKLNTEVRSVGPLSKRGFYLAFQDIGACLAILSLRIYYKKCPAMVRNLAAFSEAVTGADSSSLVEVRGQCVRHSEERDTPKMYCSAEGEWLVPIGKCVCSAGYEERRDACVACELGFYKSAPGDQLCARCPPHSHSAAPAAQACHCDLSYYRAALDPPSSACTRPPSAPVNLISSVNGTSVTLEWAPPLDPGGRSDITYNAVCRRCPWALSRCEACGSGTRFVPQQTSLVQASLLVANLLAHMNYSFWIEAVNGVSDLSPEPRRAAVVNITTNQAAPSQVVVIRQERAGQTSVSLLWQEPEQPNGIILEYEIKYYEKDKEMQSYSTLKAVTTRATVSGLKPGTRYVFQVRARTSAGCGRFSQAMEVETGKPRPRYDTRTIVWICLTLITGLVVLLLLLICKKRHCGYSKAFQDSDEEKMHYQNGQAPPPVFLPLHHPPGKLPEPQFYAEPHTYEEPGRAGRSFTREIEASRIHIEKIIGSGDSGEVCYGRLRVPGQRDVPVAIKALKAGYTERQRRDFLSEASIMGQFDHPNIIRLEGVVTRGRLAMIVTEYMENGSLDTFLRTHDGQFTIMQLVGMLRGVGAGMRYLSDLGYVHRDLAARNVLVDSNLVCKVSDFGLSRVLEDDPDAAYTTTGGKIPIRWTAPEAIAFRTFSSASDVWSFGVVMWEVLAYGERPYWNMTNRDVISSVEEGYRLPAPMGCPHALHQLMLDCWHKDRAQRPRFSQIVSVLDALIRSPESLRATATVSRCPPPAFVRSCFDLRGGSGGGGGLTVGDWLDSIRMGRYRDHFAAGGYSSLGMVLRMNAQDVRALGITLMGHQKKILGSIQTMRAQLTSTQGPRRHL

SMILES | observed | action | method | concentration | measurement | value
COc1cc(Nc2ncc(F)c(Nc3ccc4c(n3)NC(=O)C(C)(C)O4)n2)cc(OC)c1OC | binding |  | competition with immobilised ligand | 10 µM | inhibition | 58%
Cn1cc(-c2cccc(N3CCc4c(sc5c4CC(C)(C)C5)C3=O)c2CO)cc(Nc2ccncn2)c1=O | enzyme activity | inhibitor |  | 1 µM | inhibition | 1%
Cn1cncc1[C@](O)(COc1ccc(C#N)cc1-c1ccc(OC(F)(F)F)cc1)c1ccc(C#N)cc1 | cell-free assay |  | competition with immobilised ligand | 1 µM | remaining binding | 72%
Cc1nn(C)cc1-c1nc2c(N3CCN(Cc4ccc(Cl)cc4)CC3)c(Cl)cnc2[nH]1 | binding |  | competition with immobilised ligand | 1 µM | remaining binding | 100%
COc1ncccc1-c1cnn2ccc(N3CCN(C(=O)OC(C)C)CC3)nc12 | binding |  | competition with immobilised ligand | 1 µM | remaining binding | 100%
O=c1[nH]c2ccccc2n1C1CCN(Cc2ccc(-c3[nH]c4cc5ncnc5cc4nc3-c3ccccc3)cc2)CC1 | cell-free assay |  |  | 0.5 µM | remaining signal | 106%
Cn1cc(-c2cc(F)cc(N3CCn4c(cc5c4CCCC5)C3=O)c2CO)cc(Nc2ccc(N3CCN(C4COC4)CC3)cn2)c1=O | enzyme activity | inhibitor |  | 0.1 µM | inhibition | 8%
N#CC1(c2ccccn2)CCN(Cc2cc(C(=O)O)c(=O)n3ccccc23)CC1 | cell-free assay |  | competition with immobilised ligand | 1 µM | remaining binding | 100%
CC(C)(C)c1cc(C=C(C#N)C#N)cc(Br)c1O | enzyme activity | inhibitor |  | 0.5 µM | remaining activity | 100%
COc1cc(Cl)c(C(=O)N[C@@H](CN[C@H]2CC[C@@H](N)CC2)Cc2ccc(C#N)cc2)cc1-c1ccc(CN[C@H](C)c2ccc(C)cc2)o1 | enzyme activity | inhibitor |  | 1 µM | remaining activity | 107%
Nc1ncc(-c2nc(N3CCOCC3)nc(N3CCOCC3)n2)c(C(F)F)n1 | cell-free assay |  | competition with immobilised ligand | 10 µM | remaining binding | 100%
